Test results from ChEMBL document CHEMBL4145471, “New 1,5 and 2,5-disubstituted tetrazoles-dependent activity towards surface barrier of Candida albicans” (Eur J Med Chem, 2018).

What was measured:
Candida albicans [1] = assay: Synergistic antifungal activity against Candida albicans ATCC 90028 at 40 ug/ml after 48 hrs in presence of 40 ug/ml fluconazol by checkerboard assay relative to control; assay type: functional; conditions: ATCC 90028, 48 h, read-out: GI
How it was run: (§1)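 Checkerboard in C. albicans ATCC 90028, inoculum prepared per CLSI M27-A3 in RPMI. Fluconazole serially diluted 80-1.25 µg/mL across the plate against the partner compound at 80-1.25 µg/mL final. Incubated 48 h at 35°C. Metabolic activity read by XTT reduction at 475 nm (660 nm reference), given as % of the untreated growth control.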

Candida albicans [2] = assay: Synergistic antifungal activity against Candida albicans ATCC 90028 at 20 ug/ml after 48 hrs in presence of 40 ug/ml fluconazol by checkerboard assay relative to control; assay type: functional; how it was run: as §1
Candida albicans [3] = assay: Antifungal activity against Candida albicans ATCC 90028 after 48 hrs by M27-A3 microdilution method; assay type: functional; conditions: ATCC 90028, 48 h
Candida albicans [4] = assay: Antifungal activity against Candida albicans ATCC 90028 assessed as metabolic activity at 10 ug/ml after 48 hrs in presence of 80 ug/ml fluconazol by XTT assay relative to control
Candida albicans [5] = assay: Antifungal activity against Candida albicans ATCC 90028 assessed as inhibition of metabolic activity at 10 ug/ml after 48 hrs in presence of 1.25 ug/ml fluconazol by XTT assay relative to control; assay type: functional; conditions: values are per cent of control
How it was run: (§2)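 Checkerboard against strain ATCC 90028, inoculum per M27-A3: fluconazole 80-1.25 µg/mL on one axis, tetrazole 80-1.25 µg/mL on the other. Plates at 35°C for 48 h, then XTT metabolic reduction read at 475 nm (660 nm reference). Activity is the drop in mean absorbance against untreated growth control. FICs and their summed FIC index are taken at 50% reduction in metabolic activity.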

Candida albicans [6] = assay: Antifungal activity against Candida albicans ATCC 90028 assessed as inhibition of metabolic activity at 5 ug/ml after 48 hrs in presence of 40 ug/ml fluconazol by XTT assay relative to control; assay type: functional; conditions: values are per cent of control; how it was run: as §2
Candida albicans [7] = assay: Synergistic antifungal activity against Candida albicans ATCC 90028 at 80 ug/ml after 48 hrs in presence of 40 ug/ml fluconazol by checkerboard assay relative to control; assay type: functional; how it was run: as §1
Candida albicans [8] = assay: Antifungal activity against Candida albicans ATCC 90028 assessed as inhibition of metabolic activity at 10 ug/ml after 48 hrs in presence of 5 ug/ml fluconazol by XTT assay relative to control; assay type: functional; conditions: values are per cent of control; how it was run: as §2
Candida albicans [9] = assay: Antifungal activity against Candida albicans ATCC 90028 assessed as inhibition of metabolic activity at 2.5 ug/ml after 48 hrs in presence of 5 ug/ml fluconazol by XTT assay relative to control; assay type: functional; conditions: values are per cent of control
How it was run: (§3)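 C. albicans ATCC 90028 in checkerboard: fluconazole serial dilutions (80-1.25 µg/mL) crossed with tetrazole (80-1.25 µg/mL final), M27-A3 inoculum in RPMI 1640, 35°C for 48 h. Metabolic activity measured by XTT reduction, read at 475 nm (660 nm reference). Activity expressed relative to untreated growth control absorbance.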

Candida albicans [10] = assay: Antifungal activity against Candida albicans ATCC 90028 assessed as inhibition of metabolic activity at 5 ug/ml after 48 hrs in presence of 1.25 ug/ml fluconazol by XTT assay relative to control; assay type: functional; conditions: values are per cent of control; how it was run: as §2
Candida albicans [11] = assay: Antifungal activity against Candida albicans ATCC 90028 assessed as metabolic activity at 20 ug/ml after 48 hrs in presence of 20 ug/ml fluconazol by XTT assay relative to control; conditions: ATCC 90028, 48 h
Candida albicans [12] = assay: Antifungal activity against Candida albicans ATCC 90028 at 0.25 ug/ml after 18 hrs relative to control; assay type: functional
How it was run: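 Fluconazole (water stock, diluted in RPMI 1640) tested by CLSI M27-A3 broth microdilution against C. albicans ATCC 90028. Inoculum 1.8×10^3 cells/mL in RPMI 1640 buffered with MOPS, pH 7.0. Incubation at 35°C without agitation, read at 18 and 48 h. Growth by OD405 and visually; inhibition % calculated against solvent growth-control wells after subtracting sterility-control wells.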

Candida albicans [13] = assay: Synergistic antifungal activity against Candida albicans ATCC 90028 assessed as fluconazol FIC at 1.25 to 80 ug/ml after 48 hrs by checkerboard assay; assay type: functional
How it was run: (§4)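 Checkerboard per M27-A3 against ATCC 90028: fluconazole at 80–1.25 µg/mL horizontally and partner compound at 80–1.25 µg/mL vertically, 100 µL yeast inoculum per well, 35°C for 48 h. After 48 h, metabolic activity was measured by XTT reduction at 475 nm (660 nm reference) relative to untreated growth control. FIC index is the sum of the FICs; <1 was defined as synergism and >1 as antagonism.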

Candida albicans [14] = assay: Synergistic antifungal activity against Candida albicans ATCC 90028 at 10 ug/ml after 48 hrs in presence of 5 ug/ml fluconazol by checkerboard assay relative to control; assay type: functional; how it was run: as §4
Candida albicans [15] = assay: Synergistic antifungal activity against Candida albicans ATCC 90028 at 80 ug/ml after 48 hrs in presence of 1.25 ug/ml fluconazol by checkerboard assay relative to control; assay type: functional; how it was run: as §1
Candida albicans [16] = assay: Antifungal activity against Candida albicans ATCC 90028 assessed as inhibition of metabolic activity at 2.5 ug/ml after 48 hrs in presence of 10 ug/ml fluconazol by XTT assay relative to control; assay type: functional; conditions: values are per cent of control; how it was run: as §3
Caco-2 = assay: Cytotoxicity against human Caco2 cells assessed as reduction in cell viability at 0.0313 ug/ml after 18 hrs by XTT assay ralative to control; assay type: cell-based; conditions: caco-2, 18 h
How it was run: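 Caco-2 cells were exposed to compound at 256, 16 or 0.0313 µg/mL for 18 h, then given XTT reagent for 4–6 h. Absorbance was read at 475 nm with a 660 nm reference, and viability and toxicity were expressed as %. CC50 was taken as the concentration giving 50% viability loss. Means ± SD of three independent experiments, samples in duplicate.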

Candida albicans [17] = assay: Antifungal activity against Candida albicans ATCC 90028 at 0.5 ug/ml after 48 hrs relative to control; assay type: functional
How it was run: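 Planktonic broth microdilution per M27-A3 in MOPS-buffered RPMI 1640 (pH 7.0), final inoculum 1.8×10^3 cells/mL, compounds 0.0313–16 µg/mL from 1600 µg/mL stocks in ethanol or DMSO. Incubated at 35°C without agitation; OD405 read at 18 and 48 h. % inhibition was derived from test, sterility (no inoculum) and solvent growth-control wells. Amphotericin B at 0.5 µg/mL served as the 100% control.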

Candida albicans [18] = assay: Antifungal activity against Candida albicans ATCC 90028 assessed as inhibition of metabolic activity at 10 ug/ml after 48 hrs in presence of 10 ug/ml fluconazol by XTT assay relative to control; assay type: functional; conditions: ATCC 90028, 48 h, values are per cent of control; how it was run: as §2
Candida albicans [19] = assay: Synergistic antifungal activity against Candida albicans ATCC 90028 at 5 ug/ml after 48 hrs in presence of 20 ug/ml fluconazol by checkerboard assay relative to control; assay type: functional; how it was run: as §1

Row | SMILES | inhibition of growth at 40 µg/mL (Candida albicans [1]) [%] | growth inhibition (GI) (Candida albicans [2]) [%] | MIC (Candida albicans [3]) [µg/mL] | Metabolic activity (Candida albicans [4]) [%] | residual activity (Candida albicans [5]) [%] | residual activity (Candida albicans [6]) [%] | growth inhibition (GI) (Candida albicans [7]) [%] | residual activity (Candida albicans [8]) [%] | residual activity (Candida albicans [9]) [%] | residual activity (Candida albicans [10]) [%] | Metabolic activity at 20 µg/mL (Candida albicans [11]) [%] | Activity (Candida albicans [12]) [%] | FIC (Candida albicans [13]) | growth inhibition (GI) (Candida albicans [14]) [%] | growth inhibition (GI) (Candida albicans [15]) [%] | residual activity (Candida albicans [16]) [%] | Activity (Caco-2) [%] | Activity (Candida albicans [17]) [%] | residual activity at 10 µg/mL (Candida albicans [18]) [%] | growth inhibition (GI) (Candida albicans [19]) [%] | further results
1 | Cc1ccc(-c2nnn(CCCN3CCOCC3)n2)cc1 | 99.5 | 98.99 | > 16 | 89.3 | 100 | 100 | 99.21 | 100 | 100 | 100 | 61.7 | 98.25 | 5 | 98.12 | 98.77 | 85.87 | 18.76 | 99.18 | 99 | 99.16 | –
2 | CCOC(=O)CCn1nnc(-c2ccccc2)n1 | 99.5 | 99.29 | > 16 | 77.26 | 90.58 | 94.92 | 99.34 | 100 | 95.38 | 88.02 | 57.3 | 98.4 | 5 | 98.97 | 99.97 | 71.01 | 0 | 99.31 | 76.2 | 99.58 | –
3 | ClCCCn1nnnc1-c1ccccc1Cl | 99.4 | 99.34 | > 16 | 80.34 | 73.65 | 86.34 | 99.79 | 100 | 100 | 79.99 | 67.8 | 99.96 | 5 | 98.9 | 100 | 64.55 | 0 | 99.22 | 75.4 | 99.67 | fold change (FC) (Candida albicans [13]): 5
